Test results: ChEMBL document CHEMBL3352170, “Sulfonamides as multifunctional agents for Alzheimer's disease” (Bioorg Med Chem Lett, 2015)
Active and inactive are the calls of the source. The rule behind the calls is not given here.

Legend:
[1] = biological target: Amyloid-beta precursor protein (Homo sapiens) (UniProt P05067); test: Stimulation of Amyloid beta (1 to 40) (unknown origin) fibril formation at Abeta:compound ratio of 1:10 after 4 days by Thioflavin-T fluorescence assay
How it was run: (§1)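 Aβ fibrillogenesis was measured by quantitative Thioflavin-T fluorescence with Aβ at 100 µM and Aβ:inhibitor at 1:10, or 1:1 for one compound. Signal was normalized to the fluorescence of the inhibitor-free control.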

[2] = biological target: Amyloid-beta precursor protein (Homo sapiens) (UniProt P05067); test: Inhibition of Amyloid beta (1 to 42) (unknown origin) oligomer assembly at Abeta:compound ratio of 0.0002 after 30 mins by single-site ELISA assay
How it was run: (§2)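 Oligomer formation was read in a single-site streptavidin-based assay using biotinyl-Aβ(1–42) at 0.01 µM. Aβ/inhibitor ratio was 0.0002, with 30 min incubation.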

Cholinesterase [3] = biological target: T1, Cholinesterase (Homo sapiens, UniProt P06276); test: Inhibition of BuChE (unknown origin) assessed as reduction in S-butyrylthiocholine chloride hydrolysis after 15 mins by Ellman method
[4] = Antioxidant activity assessed as DPPH radical scavenging activity at 10 uM after 30 mins; assay type: physicochemical; settings: 0.5 h
[5] = biological target: Amyloid-beta precursor protein (Homo sapiens) (UniProt P05067); test: Inhibition of Amyloid beta (1 to 40) (unknown origin) fibril formation at Abeta:compound ratio of 1:10 after 4 days by Thioflavin-T fluorescence assay; how it was run: as §1
Acetylcholinesterase = Acetylcholinesterase (Homo sapiens, UniProt P22303); test: Inhibition of AChE (unknown origin) assessed as reduction in acetylthiocholine iodide hydrolysis after 15 mins by Ellman method
Cholinesterase [6] = biological target: T1, Cholinesterase; test: Inhibition of BuChE (unknown origin) assessed as reduction in S-butyrylthiocholine chloride hydrolysis at 10 uM after 15 mins by Ellman method
How it was run: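 Single-concentration screen of the commercial and synthetic sulfonamides. Read-out is percent inhibition of BuChE activity. Galanthamine serves as the reference standard.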

[7] = biological target: Amyloid-beta precursor protein (Homo sapiens) (UniProt P05067); test: Stimulation of Amyloid beta (1 to 42) (unknown origin) oligomer assembly at Abeta:compound ratio of 0.0002 after 30 mins by single-site ELISA assay; how it was run: as §2
[8] = biological target: Amyloid-beta precursor protein (Homo sapiens) (UniProt P05067); test: Inhibition of Amyloid beta (1 to 40) (unknown origin) fibril formation at Abeta:compound ratio of 1:1 after 4 days by Thioflavin-T fluorescence assay; settings: concentration not given here; how it was run: as §1
[9] = biological target: Amyloid-beta precursor protein (Homo sapiens) (UniProt P05067); test: Inhibition of Amyloid beta (1 to 40) (unknown origin) fibril formation at Abeta:compound ratio of 1:10 after 4 days by atomic force microscopy
How it was run: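 Aβ(1–40) was incubated for 4 days with or without inhibitor, at 100 µM Aβ and Aβ:inhibitor 1:10. Fibril morphology was imaged by atomic force microscopy against a solvent-treated control.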

T1 sequence (P06276 whole entry): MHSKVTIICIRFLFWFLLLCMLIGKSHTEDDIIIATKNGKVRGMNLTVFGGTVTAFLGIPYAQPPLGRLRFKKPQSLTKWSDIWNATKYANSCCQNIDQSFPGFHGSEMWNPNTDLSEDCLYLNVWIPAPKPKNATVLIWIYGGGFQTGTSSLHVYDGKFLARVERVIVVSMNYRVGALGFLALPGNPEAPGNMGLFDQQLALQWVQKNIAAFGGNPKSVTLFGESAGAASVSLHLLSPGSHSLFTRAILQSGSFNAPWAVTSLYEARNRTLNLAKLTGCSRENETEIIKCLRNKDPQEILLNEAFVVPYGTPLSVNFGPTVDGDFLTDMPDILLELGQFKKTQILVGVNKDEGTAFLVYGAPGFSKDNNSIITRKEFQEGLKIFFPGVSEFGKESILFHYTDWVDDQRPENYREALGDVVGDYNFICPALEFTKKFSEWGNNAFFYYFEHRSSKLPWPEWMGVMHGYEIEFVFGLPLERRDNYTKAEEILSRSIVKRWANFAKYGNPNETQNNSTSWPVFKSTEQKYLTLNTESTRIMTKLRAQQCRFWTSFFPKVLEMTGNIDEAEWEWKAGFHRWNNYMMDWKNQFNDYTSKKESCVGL
Amyloid-beta precursor protein (Homo sapiens), sequence (P05067 whole entry): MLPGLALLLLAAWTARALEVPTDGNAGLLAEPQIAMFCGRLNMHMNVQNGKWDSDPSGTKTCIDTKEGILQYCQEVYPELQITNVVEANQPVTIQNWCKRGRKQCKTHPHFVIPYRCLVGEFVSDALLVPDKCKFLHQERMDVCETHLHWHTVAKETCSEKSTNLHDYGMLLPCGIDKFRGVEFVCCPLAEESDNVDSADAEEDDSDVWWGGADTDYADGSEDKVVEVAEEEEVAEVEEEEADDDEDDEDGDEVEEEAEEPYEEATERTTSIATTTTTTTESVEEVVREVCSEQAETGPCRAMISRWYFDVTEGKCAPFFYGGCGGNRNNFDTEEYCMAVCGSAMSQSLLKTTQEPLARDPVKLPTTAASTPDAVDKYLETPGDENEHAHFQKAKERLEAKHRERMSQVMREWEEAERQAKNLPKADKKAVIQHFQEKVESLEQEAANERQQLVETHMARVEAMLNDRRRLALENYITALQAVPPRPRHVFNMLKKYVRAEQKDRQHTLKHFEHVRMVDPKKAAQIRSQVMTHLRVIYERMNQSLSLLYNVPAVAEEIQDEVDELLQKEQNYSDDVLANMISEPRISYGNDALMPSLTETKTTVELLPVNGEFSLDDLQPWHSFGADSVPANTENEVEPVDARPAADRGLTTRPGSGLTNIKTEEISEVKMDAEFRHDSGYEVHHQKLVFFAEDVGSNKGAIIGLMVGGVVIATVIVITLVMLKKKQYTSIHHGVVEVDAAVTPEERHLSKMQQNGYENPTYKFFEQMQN
Acetylcholinesterase, sequence (P22303 whole entry): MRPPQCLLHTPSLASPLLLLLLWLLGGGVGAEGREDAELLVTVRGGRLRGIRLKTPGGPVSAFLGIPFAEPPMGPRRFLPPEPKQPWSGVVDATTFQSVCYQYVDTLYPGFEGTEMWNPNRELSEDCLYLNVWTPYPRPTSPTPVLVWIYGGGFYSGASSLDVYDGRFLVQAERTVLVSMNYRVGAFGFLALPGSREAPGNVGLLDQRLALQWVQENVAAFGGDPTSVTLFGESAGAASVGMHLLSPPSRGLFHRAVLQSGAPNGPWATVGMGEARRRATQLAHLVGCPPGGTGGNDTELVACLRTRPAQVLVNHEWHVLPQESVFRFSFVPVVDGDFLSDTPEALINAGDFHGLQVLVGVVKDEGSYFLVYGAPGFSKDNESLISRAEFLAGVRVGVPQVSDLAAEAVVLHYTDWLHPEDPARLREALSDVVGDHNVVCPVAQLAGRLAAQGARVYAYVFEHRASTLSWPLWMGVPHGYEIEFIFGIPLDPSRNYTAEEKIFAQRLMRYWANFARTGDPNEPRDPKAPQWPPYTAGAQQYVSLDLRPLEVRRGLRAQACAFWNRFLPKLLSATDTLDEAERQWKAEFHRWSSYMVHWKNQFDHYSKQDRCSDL

Row | SMILES | Activity [1] | inhibition [2] | inhibition (Cholinesterase [6]) | Activity [7] | inhibition [5] | other results
1 | CCN(CC)CCCN1C(=O)c2ccccc2S1(=O)=O | Active | < 54% |  |  |  | 
2 | O=S(=O)(CCCN1CCN(Cc2ccccc2)CC1)NCCNc1cccc2ccccc12 |  |  | 90% | Active |  | IC50 (Cholinesterase [3]): 2 µM; Activity [4]: Active; inhibition ([5]; concentration not given here): 43%; IC50 (Acetylcholinesterase): 0.16 µM
3 | O=C1c2ccccc2S(=O)(=O)N1CCCN1CCN(Cc2ccccc2)CC1 | Active | inactive |  |  |  | 
4 | Cl.O=S(=O)(CCCN(CCO)CCO)NCCNc1cccc2ccccc12 |  |  |  | Active | Active | Activity [4]: Active
5 | O=C(NCCCCNC(=O)c1ccc2ccccc2c1)c1ccc2ccccc2c1 |  | 99% |  |  | Active | 
6 | O=C1c2ccccc2S(=O)(=O)N1CCCN(CCO)CCO | Active | < 54% |  |  |  | 
7 | O=C1c2ccccc2S(=O)(=O)N1CCCN1CCC(O)CC1 | Active | < 54% |  |  |  | 
8 | O=S(=O)(CCCN1CCC(Cc2ccccc2)CC1)NCCNc1cccc2ccccc12 |  |  | > 40% | Active |  | inhibition ([5]; concentration not given here): 60%
9 | CC(NCCCS(=O)(=O)NCCNc1cccc2ccccc12)c1ccccc1 (centres undefined) |  |  | > 40% | Active | Active | 
10 | O=S(=O)(CCCNCCc1c[nH]c2ccccc12)NCCNc1cccc2ccccc12 |  |  | > 80% | Active | Active | 
11 | O=C(CCC(=O)NCCNc1cccc2ccccc12)NCCNc1cccc2ccccc12 |  | 50% |  |  | Active | 
12 | O=S(=O)(CCCCl)NCCNc1cccc2ccccc12 |  |  |  | Active | Active | 
13 | CC(C(O)c1ccccc1)N(C)CCCS(=O)(=O)NCCNc1cccc2ccccc12.Cl (centres undefined) |  |  | > 40% | Active | Active | Activity [4]: Active
14 | O=C1c2ccccc2S(=O)(=O)N1CCO | Active | < 54% |  |  |  | 
15 | O=S(=O)(CCCN1CCN(c2ccccc2)CC1)NCCNc1cccc2ccccc12 |  |  | > 40% | Active | Active | 
16 | O=S(=O)(CCCN1CCOCC1)NCCNc1cccc2ccccc12 |  |  |  | Active | Active | 
17 | NS(=O)(=O)c1ccccc1Br | Active | < 54% |  |  |  | 
18 | COc1ccc(S(N)(=O)=O)cc1 | Active | < 54% |  |  |  | 
19 | O=S(=O)(CCCN1CCN(c2ncccn2)CC1)NCCNc1cccc2ccccc12 |  |  |  | Active | Active | 
20 | O=S(=O)(CCCNCCNc1cccc2ccccc12)NCCNc1cccc2ccccc12 |  |  | 99% | Active |  | IC50 (Cholinesterase [3]): 0.93 µM; inhibition [8]: 45%
21 | O=S(=O)(CCCN1CCC(c2ccccc2)CC1)NCCNc1cccc2ccccc12 |  |  | 58% | Active |  | IC50 (Cholinesterase [3]): 5.08 µM; inhibition ([5]; concentration not given here): 87%; inhibition [9]: Active
22 | Cc1ccccc1S(N)(=O)=O | Active | < 54% |  |  |  | 
23 | NS(=O)(=O)c1ccc([N+](=O)[O-])cc1 | Active | < 54% |  |  |  | 
24 | Oc1ccc(/C=C/c2cc(O)cc(O)c2)cc1 [RESVERATROL] |  |  |  |  |  | Activity [4]: Active
25 | O=C1NS(=O)(=O)c2ccccc21 [SACCHARIN] | Active | < 54% | 73% |  |  | IC50 (Cholinesterase [3]): 3.6 µM
26 | O=S(=O)(CCCN1CCC(O)CC1)NCCNc1cccc2ccccc12 |  |  |  | Active |  | inhibition ([5]; concentration not given here): 64%
27 | CCN(CC)CCN1C(=O)c2ccccc2S1(=O)=O | Active | < 54% |  |  |  | 
28 | O=S(=O)(CCCN1CCN(c2ccccn2)CC1)NCCNc1cccc2ccccc12 |  |  | > 40% | Active | Active | 
